# Laboratory results as given in PMC4324418 (ACS Chemical Neuroscience, 2014).
# How the values were obtained:
# rat M4 receptor [1] = target: T1, rat M4 receptor (Rattus norvegicus, UniProt P08485); type: cell-based; settings: maximum response as % of the Emax of ACh
# T1 sequence (P08485 1-478): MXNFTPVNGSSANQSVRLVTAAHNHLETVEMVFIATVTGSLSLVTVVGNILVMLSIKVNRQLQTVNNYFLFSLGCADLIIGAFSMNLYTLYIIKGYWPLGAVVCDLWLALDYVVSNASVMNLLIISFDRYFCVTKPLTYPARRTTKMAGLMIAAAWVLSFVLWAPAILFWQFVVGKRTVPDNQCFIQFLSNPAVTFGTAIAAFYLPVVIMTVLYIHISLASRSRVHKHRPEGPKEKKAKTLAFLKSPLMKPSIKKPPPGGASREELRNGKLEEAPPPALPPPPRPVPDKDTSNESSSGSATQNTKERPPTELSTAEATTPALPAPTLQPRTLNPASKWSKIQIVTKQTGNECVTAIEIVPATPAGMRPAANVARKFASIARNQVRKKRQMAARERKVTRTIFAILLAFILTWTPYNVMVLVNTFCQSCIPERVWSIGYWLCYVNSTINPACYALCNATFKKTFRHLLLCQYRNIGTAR
# rat M1 receptor = assay: Calcium mobilization, selectivity; type: cell-based
# Outline: (§1)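 Cells were seeded at 15000/well in DMEM with 10% dialyzed FBS, 20 mM HEPES and 1 mM pyruvate, then cultured overnight at 37 °C/5% CO2. M2 and M4 lines were cotransfected with Gqi5. Cells were loaded with 1 μM Fluo-4AM (HBSS, 20 mM HEPES, 2.5 mM probenecid, pH 7.4) for 50 min at 37 °C. ACh was added 140 s after test compound. Calcium signal was expressed as % of the 10 μM ACh maximum.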
# rat M3 receptor = assay: Calcium mobilization, selectivity; type: cell-based
# Outline: as §1
# rat M5 receptor = assay: Calcium mobilization, selectivity; type: cell-based
# Outline: as §1
# human M2 receptor = assay: Calcium mobilization, selectivity; type: cell-based
# Outline: as §1
# human M3 receptor = assay: Calcium mobilization, selectivity; type: cell-based
# Outline: as §1
# human M5 receptor = assay: Calcium mobilization, selectivity; type: cell-based
# Outline: as §1
# rat M4 receptor [2] = target: T1, rat M4 receptor; assay: Progressive fold-shift of ACh concentration-response curve; type: cell-based; settings: operational model of allosterism
# [3] = target: T2, human adenosine transporter (Homo sapiens, UniProt Q99808); assay: [3H]adenosine uptake functional assay; type: cell-based
# T2 sequence (Q99808 1-456): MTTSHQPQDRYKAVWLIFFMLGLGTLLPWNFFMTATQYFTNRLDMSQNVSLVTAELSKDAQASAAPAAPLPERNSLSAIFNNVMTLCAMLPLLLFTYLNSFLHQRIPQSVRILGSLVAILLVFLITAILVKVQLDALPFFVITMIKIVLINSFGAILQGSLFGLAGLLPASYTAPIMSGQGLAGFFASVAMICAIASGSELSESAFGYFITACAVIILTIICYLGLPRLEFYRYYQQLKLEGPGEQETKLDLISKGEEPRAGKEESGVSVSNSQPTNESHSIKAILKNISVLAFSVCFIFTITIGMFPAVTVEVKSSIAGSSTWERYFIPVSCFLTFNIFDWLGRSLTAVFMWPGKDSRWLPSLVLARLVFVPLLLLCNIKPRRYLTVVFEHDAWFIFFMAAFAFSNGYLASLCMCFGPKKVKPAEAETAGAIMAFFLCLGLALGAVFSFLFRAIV
# in vitro = in vitro ADME; settings: rat, plasma
# [4] = Biotransformation in cryopreserved rat hepatocytes; type: in vitro ADME; settings: male, Sprague–Dawley rat (data not shown)
# [5] = Mouse plasma protein binding; type: in vitro ADME
# [6] = Amphetamine-induced hyperlocomotion in rats; type: in vivo; settings: Sprague-Dawley, rat, brain, po
# rats = assay: Amphetamine-induced hyperlocomotion in rats; type: in vivo; settings: rat, amphetamine 0.75 mg/kg SC
# [7] = Amphetamine-induced hyperlocomotion in M4 KO mice; type: in vivo, mouse; settings: mouse, brain, ip, 10 mg/kg, 10 mg/kg IP
# M4 KO mice = assay: Amphetamine-induced hyperlocomotion in M4 KO mice; type: in vivo, mouse
# wild-type mice [8] = assay: Nociceptive response to increasing footshock current intensities; type: in vivo, mouse; settings: 10 mg/kg IP
# Outline: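 Mice received vehicle (10% Tween 80 in sterile water, IP) or test compound (10 mg/kg IP) and were placed in conditioning chambers 30 min later. Behavioural responses were scored over rising footshock currents, 0–0.5 mA in 0.05 mA steps. Groups had 6–10 animals. Data: mean ± SEM, one-way ANOVA with Bonferroni test.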
# wild-type mice [9] = assay: Modified Irwin neurological test battery; type: in vivo, mouse; settings: 10–30 mg/kg
# wild-type mice [10] = assay: Rotarod; type: in vivo, mouse; settings: 3–30 mg/kg IP, rotarod 20 rpm
# Outline: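 Mice received vehicle (10% Tween 80 in sterile water IP) or test compound (3–30 mg/kg IP). Sixty minutes later they were placed on the rotarod and latency to fall was measured. One-way ANOVA with Dunnett's test.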
compound,measurement,setting,value
"Cc1nnc2sc(C(=O)NCc3ccc(S(=O)(=O)C(F)(F)F)cc3)c(N)c2c1C [VU0467154, 5-amino-3,4-dimethyl-N-(4-((trifluoromethyl)sulfonyl)benzyl)thieno[2,3-c]pyridazine-6-carboxamide]",%AChmax,rat M4 receptor [1],68%
same,potentiation of ACh response (calcium response),rat M1 receptor,lack of a calcium response
same,potentiation of ACh response (calcium response),rat M3 receptor,lack of a calcium response
same,potentiation of ACh response (calcium response),rat M5 receptor,lack of a calcium response
same,potentiation of ACh response (calcium response),human M2 receptor,lack of a calcium response
same,potentiation of ACh response (calcium response),human M3 receptor,lack of a calcium response
same,potentiation of ACh response (calcium response),human M5 receptor,lack of a calcium response
same,efficacy cooperativity factor (log β),rat M4 receptor [2],0.91
same,efficacy cooperativity factor β,rat M4 receptor [2],8.17
same,IC50,[3],240 nM
same,fraction unbound,in vitro,0.031
same,turnover in hepatocytes,[4],low turnover
same,fraction unbound,[5],0.022
same,concentration at 1.5 h,"[6]; 3 mg/kg, mean Cbrain, PO 3 mg/kg, at 1.5 h postadministration",750 nM
same,concentration at 1.5 h,"[6]; 3 mg/kg, mean Cbrain,u, PO 3 mg/kg, 1.5 h, in vitro rat fubrain 0.067",50 nM
same,concentration at 1.5 h,"[6]; 10 mg/kg, mean Cbrain, PO 10 mg/kg, at 1.5 h postadministration",1100 nM
same,concentration at 1.5 h,"[6]; 10 mg/kg, mean Cbrain,u, PO 10 mg/kg, 1.5 h, in vitro rat fubrain 0.067",74 nM
same,concentration at 1.5 h,"[6]; 30 mg/kg, mean Cbrain,u, PO 30 mg/kg, 1.5 h, in vitro rat fubrain 0.067",94 nM
same,concentration at 1.5 h,"[6]; 56.6 mg/kg, mean Cbrain,u, PO 56.6 mg/kg, 1.5 h, in vitro rat fubrain 0.067",94 nM
same,mean reversal of AHL,rats; PO 1 mg/kg,21%
same,mean reversal of AHL,rats; PO 3 mg/kg,33%
same,mean reversal of AHL,rats; PO 10 mg/kg,46%
same,mean reversal of AHL,rats; PO 30 mg/kg,53%
same,mean reversal of AHL,rats; PO 56.6 mg/kg,42%
same,concentration at 2.5 h,"[7]; mean Cbrain, at 2.5 h postadministration",217 nM
same,concentration at 2.5 h,"[7]; mean Cbrain,u, 2.5 h, in vitro mouse fubrain 0.014",3 nM
same,effect on amphetamine-induced hyperlocomotion,M4 KO mice,had no effect on the time course of amphetamine-induced hyperlocomotion
same,mean reversal of AHL,"M4 KO mice; 10 mg/kg IP, amphetamine […] SC",–6.6%
same,footshock threshold to elicit jumping,wild-type mice [8],increased the threshold to elicit jumping
same,"twitching, flinching, and vocalizing responses to increasing foot shock intensities",wild-type mice [8],did not alter
same,autonomic and somatosensory side effects,wild-type mice [9],did not exhibit autonomic and somatosensory side effects
same,latency to fall,wild-type mice [10],did not alter the latency to fall
